Test results taken from ChEMBL document CHEMBL1125645, “Specific bradycardic agents. 2. Heteroaromatic modifications in the side chain of specific bradycardic benzazepinones: chemistry, pharmacology, and structure-activity relationships” (1991).
Calls of active or inactive are those of the source. The rule behind the calls is not given here.

How the values were obtained:
[1] = system: Rattus norvegicus; assay: Bradycardic activity was evaluated in an anesthetized rat model as percent heart rate(beats/min) reduction 20 min after iv injection of 5 mg/kg; type: functional
Method in brief: (§1)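 Male Chbb:THOM rats, 200-250 g, anesthetized with pentobarbital sodium 50 mg/kg ip, with the trachea cannulated and artificial respiration given. Heart rate was recorded continuously by an ECG-triggered beat-to-beat tachograph before and at 5 and 20 min after a single iv injection of 5 mg/kg. Values are % change from pre-dose, reported ± SEM.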

[2] = system: Rattus norvegicus; assay: Hypotensive activity was evaluated in an anesthetized rat model as percent mean aortic blood pressure(mm hg) reduction 5 min after iv injection of 5 mg/kg; type: functional, Artery
Method in brief: (§2)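 In pentobarbital-anesthetized (50 mg/kg ip), artificially ventilated male Chbb:THOM rats (200-250 g), mean aortic pressure was measured through a carotid artery cannula connected to an electromechanical transducer. Readings were taken before and 5 min after 5 mg/kg iv. Values are % change from baseline, ± SEM.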

[3] = species on record: Rattus norvegicus; assay: (§3) Ratio of heart rate reduction to mean arterial blood pressure reduction; type: functional
Method in brief: (§4)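 Selectivity parameter S: the % heart-rate reduction divided by the % mean arterial pressure reduction, both read 5 min after 5 mg/kg iv in anesthetized, ventilated male Chbb:THOM rats. Heart rate came from an ECG-triggered tachograph and pressure from a carotid cannula.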

[4] = system: Rattus norvegicus; assay: Bradycardic activity was evaluated in an anesthetized rat model as percent heart rate(beats/min) reduction 5 min after iv injection of 5 mg/kg; type: functional; method in brief: as §1
[5] = (§5) delta HR Ratio measured as the ratio of delta HR(20 min)/delta HR (5 min); type: functional
Method in brief: (§6)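 Duration-of-action index: the % heart-rate reduction at 20 min divided by that at 5 min after 5 mg/kg iv. Rats were male Chbb:THOM, pentobarbital-anesthetized and ventilated, with heart rate taken from an ECG-triggered tachograph.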

[6] = as §5; method in brief: as §6
[7] = as §3; type: tissue-based; method in brief: as §4
[8] = system: Rattus norvegicus; assay: Bradycardic activity was evaluated in an anesthetized rat model as percent heart rate(beats/min) reduction 5 min after iv injection of 5 mg/kg of the compound; NA=Not active; type: functional, organism-based; parameters: dose 5 mg/kg; method in brief: as §1
[9] = system: Rattus norvegicus; assay: Bradycardic activity was evaluated in an anesthetized rat model as percent heart rate(beats/min) reduction 20 min after iv injection of 5 mg/kg of the compound; NA=Not active; type: functional, organism-based; parameters: dose 5 mg/kg; method in brief: as §1
[10] = system: Rattus norvegicus; assay: Hypotensive activity was evaluated in an anesthetized rat model as percent mean aortic blood pressure(mm hg) reduction 5 min after iv injection of 5 mg/kg of the compound; NA=Not active; type: functional, organism-based; parameters: dose 5 mg/kg; settings: Artery; method in brief: as §2
[11] = system: Rattus norvegicus; assay: Bradycardic activity was evaluated in an anesthetized rat model as percent heart rate(beats/min) reduction 20 min after iv injection of 5 mg/kg of the compound; NA= Not active; type: functional, organism-based; parameters: dose 5 mg/kg; method in brief: as §1

In the case of `COc1cc2c(cc1OC)CC(=O)N(CCCN(C)CCc1cn(C)cn1)CC2`, the “Delta HR” value [1] is reported as -11%, the “Delta MAP” value [2] is reported as -10% and the Selectivity [3] is reported as 1. The “Delta HR” value [4] was -10% and the Ratio [5] was 1.1.

With `COc1cc2c(cc1OC)CC(=O)N(CCCN(C)CCc1c[nH]c3c(C)cccc13)CC2` the “Delta HR” value [1] was -44%, the “Delta MAP” value [2] was -26% and the “Delta HR” value [4] was -50%. It also gave a Ratio [6] of 0.88 and a Selectivity [7] of 1.9.

With `COc1cc2c(cc1OC)CC(=O)N(CCCN(C)Cc1cccnc1)CC2` the “Delta HR” value [8] was “inactive”, the “Delta HR” value [9] was “inactive” and the “Delta MAP” value [10] was “inactive”.

With `COc1cc2c(cc1OC)CC(=O)N(CCCN(C)CCc1c[nH]cn1)CC2` the “Delta HR” value [11] was “inactive”, the “Delta MAP” value [2] was -11% and the “Delta HR” value [8] was “inactive”.

With `COc1cc2c(cc1OC)CC(=O)N(CCCN(C)Cc1ccccn1)CC2` the “Delta HR” value [8] was “inactive”, the “Delta HR” value [9] was “inactive” and the “Delta MAP” value [10] was “inactive”.

In the case of `COc1ccc2c(CCN(C)CCCN3CCc4cc(OC)c(OC)cc4CC3=O)csc2c1`, the “Delta HR” value [1] is reported as -60%, the “Delta MAP” value [2] is reported as -52% and the Selectivity [3] is reported as 1.3. For the same compound, the “Delta HR” value [4] was -67% and the Ratio [5] was 0.89.
